Bioassay records as filed in PubChem.
The list is not random: actives were taken first. Their share in the collection is about 2.5%.
TCR-CD3 inh – inhibitors of human TCR-CD3 interaction; TAMRA-labeled TCR probe fluorescence, biochemical; hit rate 0.37% among 360,000; inhibition, % at 9.4 µM; in the data active = inhibition above about 19%;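 note: recombinant mutant TCR 2C K166C tagged with TAMRA read by polarization; 0% = receptor in buffer alone and 100% = receptor with positive control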
PRMT1 FP inh – blocks human protein arginine methyltransferase 1. Q99873. recombinant PRMT1, activity-based probe fluorescence polarization. inhibition, % at 2.79 µM. hit rate 1.3% among 370,000;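 active = inhibition above about 21% made by adding two undisclosed values, limit read from the data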
SIAE inh – human SIAE inhibition, primary screen; hit rate 0.69% among 370,000; SIAE FP-Rh probe binding, fluorescence polarization; inhibition, % at 9.66 µM;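 active = inhibition above a cutoff: mean of compounds within the control limits plus 3 SD of those, cut at about 17% in these data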;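 note: 0% = plate median of compound wells and 100% = probe without SIAE protein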
ABHD4 inh – inhibitors of mouse ABHD4; purified mABHD4, FP-Rh probe fluorescence polarization; inhibition, % at 8.92 µM; hit rate 0.54% among 370,000; AID 720543;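 active = inhibition exceeding the mean over every tested compound plus 3 SD, cut at about 30% in these data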;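 note: 0% = plate median of compound wells and 100% = S159A mutant with DMSO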
Target sequence (Q8VD66 whole entry, looked up): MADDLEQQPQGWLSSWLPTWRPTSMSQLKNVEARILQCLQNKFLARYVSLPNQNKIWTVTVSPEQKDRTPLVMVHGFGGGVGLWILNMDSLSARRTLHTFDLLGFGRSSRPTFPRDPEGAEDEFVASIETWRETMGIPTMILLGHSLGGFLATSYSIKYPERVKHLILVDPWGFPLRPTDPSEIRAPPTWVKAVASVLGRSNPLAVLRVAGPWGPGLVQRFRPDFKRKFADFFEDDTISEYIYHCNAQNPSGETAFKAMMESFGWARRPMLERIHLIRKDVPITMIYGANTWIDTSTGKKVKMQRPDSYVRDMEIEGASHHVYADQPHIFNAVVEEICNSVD
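Assay system: wild-type mouse ABHD4 protein; compound: single nominal dose of 8.92 µM, 0.89% DMSO final; schedule: 45 min + 60 min at 25 °C; measured by: FP readout, ex 525 nm / em 598 nm; evaluation: % inhibition of FP-Rh probe binding versus controls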
HTRA1 inh – inhibitors of human serine peptidase HTRA1 | Q92743 | recombinant HTRA1, FP-rhodamine activity-based probe, fluorescence polarization | inhibition, % at 5.96 µM | hit rate 0.5% among 340,000 | AID 504803; in the data active = inhibition above about 36%;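 note: 0% = enzyme with DMSO and 100% = wells lacking enzyme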
SIAE inh conf – confirmation of human SIAE inhibitors. shares compounds with SIAE inh. SIAE FP-Rh activity-based probe, fluorescence polarization. inhibition, % at 9.66 µM. hit rate 13% among 2,300. AID 1117263;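 active = mean inhibition of the replicates above the hit cutoff set in the primary screen, cut at about 17% in these data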;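 note: 0% = SIAE with DMSO and probe and 100% = probe without SIAE; inhibitors lower polarization as more probe stays unbound to SIAE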
The depositor's hits bear a star; . = not tested or not shown.

SMILES	TCR-CD3 inh	PRMT1 FP inh	SIAE inh	ABHD4 inh	HTRA1 inh	SIAE inh conf
C[C@@H]1CN([C@H](C)CO)C(=O)c2cc(Br)cnc2O[C@@H]1CN(C)C(=O)c1cccc(F)c1	0.6	-3.4	17.5*	0.2	1.4	2.1
CCCS(=O)(=O)NC(=O)C1(C)CCN(C(=O)CSc2ccccc2)C1 (stereo unspecified)	-5.0	2.9	19.9*	5.1	.	-0.4
CCN1CCN(C(=O)c2ccc(N3CC4CC(C3)c3cccc(=O)n3C4)c(NC(=O)c3cc(OC)cc(OC)c3)c2)CC1 (stereo unspecified)	0.0	1.7	26.5*	6.6	-5.1	3.6
CCOC(=O)CN(C(=O)CSc1nnc2c(n1)[nH]c1ccccc12)c1ccccc1	-9.0	1.0	23.0*	-9.7	-3.3	-37.2
Cc1cccc(N(CC(=O)N2CCCC2)S(=O)(=O)c2ccccc2)c1C	-11.6	1.4	22.3*	0.7	1.1	0.3
CC(=O)c1c(C)[nH]c(C(=O)Nc2ccc(N3CCCCCC3)cc2)c1C	1.8	3.4	26.0*	29.1	14.8	10.2
COc1ccc(/C=N/Nc2nc3ccccc3[nH]2)c(OC)c1OC	-0.1	-2.0	21.1*	7.9	9.8	4.4
COc1ccc(NC(=O)Nc2nnc([C@H]3C[C@H](O)[C@@H](CO)O3)s2)cc1	3.3	-2.0	1.4	-9.5	.	.
CC(Nc1cccc2ccccc12)C(=O)N/N=C/c1ccc([N+](=O)[O-])cc1 (stereo unspecified)	-8.0	6.3	14.1	16.5	9.2	.
CCOc1ccc(CCNS(=O)(=O)c2cccc3nsnc23)cc1OCC	7.1	1.3	17.4*	5.7	6.2	-0.8
COc1ccc(N2C(=O)C(=O)/C(=C(/O)c3ccc(C)cc3)C2c2cccnc2)cc1 (stereo unspecified)	1.4	-2.8	21.2*	6.9	2.3	3.5
O=C(c1ccccc1)N1N=C(c2cccs2)CC1c1ccccc1O (stereo unspecified)	4.8	-7.4	-10.9	-21.9	-42.1	.
COC(=O)c1ccc(CN2C(=O)c3ccccc3S2(=O)=O)cc1	7.1	0.4	-0.6	-14.6	-7.7	.
O=C(Cn1cnc2ccccc2c1=O)N1CCN(S(=O)(=O)c2ccc(F)cc2)CC1	-12.4	-3.8	-0.1	-2.3	0.0	.
COCc1cc(=O)n2[nH]cc(-c3ccccc3)c2n1	4.7	-0.7	3.7	8.6	3.3	.
O=C(COC(=O)C1CCN(S(=O)(=O)c2ccc3c(c2)OCCO3)CC1)Nc1cccc2ccccc12	-1.7	-4.2	17.6*	-0.5	2.2	-0.6
CN(Cc1ccccc1F)C(=O)C1CCC(CNS(=O)(=O)c2cccc3cccnc23)CC1 (stereo unspecified)	.	5.2	-2.6	-14.1	.	.
CC(C)(C)c1ccc(C(=O)NNc2ccc(F)cc2F)cc1	-1.2	0.9	21.8*	-14.3	-1.2	-4.1
COc1ccc(CNc2ncnc3c2[nH]c2ccccc23)cc1	-1.8	-3.2	14.0	14.2	.	.
O=C(NC1CC1)c1cccc(S(=O)(=O)Nc2ccccc2F)c1	8.6	-1.1	17.3*	-1.8	0.9	-2.8
Cc1noc(COc2ccccc2OCC(N)=O)n1	8.2	0.1	6.0	1.3	.	.
CCN=C1S/C(=C\c2cn(C(C)=O)nc2-c2ccccc2)C(=O)N1CC	5.0	-2.5	-8.0	-3.7	-33.1	.
CCCc1c(C(=O)NNc2ccccc2OC)cnn1-c1ccccc1	-6.4	-2.8	18.2*	2.9	8.7	2.9
COc1ccc(NCC(=O)N/N=C(\C)c2cc3ccccc3o2)cc1	1.6	0.7	18.4*	4.0	0.7	8.4
O=C(Nc1ccc(OCc2ccccc2)cc1)Nc1cccnc1	6.3	-1.5	3.2	2.9	5.7	.
SMILES	TCR-CD3 inh	PRMT1 FP inh	SIAE inh	ABHD4 inh	HTRA1 inh	SIAE inh conf
CC1=CN2C(=N)/C(=C/c3ccco3)C(=O)N=C2S1	-6.0	2.1	-3.7	3.1	2.8	.
COc1ccc(-c2cc(C(F)(F)F)nc(N3CCN(C)CC3)n2)cc1OC	1.2	-1.5	0.5	4.2	-1.6	.
NC(=O)c1ccc(NCCc2ccccc2)c([N+](=O)[O-])c1	7.5	-3.0	-4.9	3.1	-8.5	.
CCC12CCCN3CCc4c(n(c5ccccc45)C(O)(C(=O)OC)C1)C32 (stereo unspecified)	8.7	2.9	20.6*	9.9	13.8	2.9
Cc1nc2c(o1)CCc1ccccc1C2O (stereo unspecified)	2.1	-2.5	40.5*	6.2	6.0	3.7
CNc1nnc(CSc2nc(C)cc(C)n2)s1	4.7	0.4	27.3*	5.4	5.0	8.6
